The source made the active and inactive calls.
How the values were obtained:
[1] = molecular target: T1, Toll-like receptor 8 (Homo sapiens) (UniProt Q9NR97); assay: Agonist activity at TLR8 in human polymorphonuclear leucocyte cells assessed as induction of NF-kappaB phosphorylation measured after 15 mins in presence of 10% FBS by Alexa fluor 647 dye based flow cytometry analysis; format: tissue-based; settings: filed as agonist, in the assay text read “PE-Cy7 dye” for “Alexa fluor 647 dye”
T1 sequence (whole entry): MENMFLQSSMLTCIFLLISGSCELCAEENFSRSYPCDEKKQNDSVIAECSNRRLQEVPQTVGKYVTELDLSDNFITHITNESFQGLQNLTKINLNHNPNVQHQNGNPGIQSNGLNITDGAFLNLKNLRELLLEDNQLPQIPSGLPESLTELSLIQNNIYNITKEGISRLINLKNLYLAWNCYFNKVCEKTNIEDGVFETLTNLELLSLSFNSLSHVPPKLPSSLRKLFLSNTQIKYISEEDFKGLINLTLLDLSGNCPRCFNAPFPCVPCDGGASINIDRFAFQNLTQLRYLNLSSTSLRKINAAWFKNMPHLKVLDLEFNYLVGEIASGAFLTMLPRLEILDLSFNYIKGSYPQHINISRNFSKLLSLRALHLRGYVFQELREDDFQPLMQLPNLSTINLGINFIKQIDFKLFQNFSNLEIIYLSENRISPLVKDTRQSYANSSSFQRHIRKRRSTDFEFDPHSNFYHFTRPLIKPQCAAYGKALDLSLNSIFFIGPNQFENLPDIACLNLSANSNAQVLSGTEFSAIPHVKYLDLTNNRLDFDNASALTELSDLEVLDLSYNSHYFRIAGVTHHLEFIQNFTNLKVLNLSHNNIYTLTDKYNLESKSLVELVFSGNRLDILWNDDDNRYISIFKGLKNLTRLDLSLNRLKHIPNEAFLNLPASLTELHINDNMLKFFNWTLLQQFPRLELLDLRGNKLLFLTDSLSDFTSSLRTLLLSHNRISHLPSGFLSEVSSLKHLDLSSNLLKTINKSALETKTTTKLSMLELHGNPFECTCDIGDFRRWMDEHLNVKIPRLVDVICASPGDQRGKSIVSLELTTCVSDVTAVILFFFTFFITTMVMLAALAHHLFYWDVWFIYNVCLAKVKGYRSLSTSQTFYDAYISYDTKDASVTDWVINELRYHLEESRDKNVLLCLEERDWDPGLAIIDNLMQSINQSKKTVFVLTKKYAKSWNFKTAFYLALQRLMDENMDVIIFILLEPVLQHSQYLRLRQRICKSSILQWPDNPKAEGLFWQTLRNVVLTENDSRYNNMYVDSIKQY
Procedure, shortened: (§1)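 Whole human blood with anticoagulant was added to serial compound dilutions in RPMI with 10% FBS and held at 37 °C for 15 min. Samples were lysed and fixed three times, permeabilized in ice-cold methanol for 30 min, then stained on ice for 60 min with anti-NF-κB p65-PECy7, p38MAPK-PE and ERK1/2-AlexaFluor 647. Flow cytometry acquired 100,000 gated events; monocytes and polymorphonuclear cells were gated.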

[2] = molecular target: T1, Toll-like receptor 8 (Homo sapiens); assay: Agonist activity at TLR8 in human monocytes assessed as induction of NF-kappaB phosphorylation measured after 15 mins in presence of 10% FBS by Alexa fluor 647 dye based flow cytometry analysis; format: cell-based; settings: Monocyte, filed as agonist, in the assay text read “PE-Cy7 dye” for “Alexa fluor 647 dye”; procedure, shortened: as §1
[3] = molecular target: T1, Toll-like receptor 8 (Homo sapiens); assay: Agonist activity at TLR8 in human PBMC cells assessed as induction of TNFalpha production incubated for 16 hrs by immunoassay; format: cell-based; settings: filed as agonist
Procedure, shortened: (§2)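 Fresh human PBMCs isolated from venous blood, plated at 10^5 cells in 100 µL per well and stimulated for 16 h with graded concentrations of compound. Supernatants were collected by centrifugation and assayed in duplicate with a multiplexed cytokine/chemokine magnetic bead array.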

[4] = molecular target: T1, Toll-like receptor 8 (Homo sapiens); assay: Agonist activity at TLR8 in human PBMC cells assessed as induction of IL-1beta production incubated for 16 hrs by immunoassay; format: cell-based; settings: filed as agonist; procedure, shortened: as §2
[5] = molecular target: T1, Toll-like receptor 8 (Homo sapiens); assay: Agonist activity at TLR8 in human PBMC cells assessed as induction of IFNgamma production incubated for 16 hrs by immunoassay; format: cell-based; settings: filed as agonist; procedure, shortened: as §2
[6] = molecular target: T1, Toll-like receptor 8 (Homo sapiens); assay: Agonist activity at TLR8 in human PBMC cells assessed as induction of IL-12p40 production incubated for 16 hrs by immunoassay; format: cell-based; settings: filed as agonist; procedure, shortened: as §2
[7] = molecular target: T1, Toll-like receptor 8 (Homo sapiens); assay: Agonist activity at TLR8 in human PBMC cells assessed as induction of MCP1 production incubated for 16 hrs by immunoassay; format: cell-based; settings: filed as agonist; procedure, shortened: as §2
[8] = molecular target: T1, Toll-like receptor 8 (Homo sapiens); assay: Agonist activity at TLR8 in human PBMC cells assessed as induction of MIP-1alpha production incubated for 16 hrs by immunoassay; format: cell-based; settings: filed as agonist; procedure, shortened: as §2
[9] = molecular target: T1, Toll-like receptor 8 (Homo sapiens); assay: Agonist activity at TLR8 in human PBMC cells assessed as induction of IL-6 production incubated for 16 hrs by immunoassay; format: cell-based; settings: filed as agonist; procedure, shortened: as §2
[10] = molecular target: T1, Toll-like receptor 8 (Homo sapiens); assay: Agonist activity at TLR8 in human PBMC cells assessed as induction of MIP-1beta production incubated for 16 hrs by immunoassay; format: cell-based; settings: filed as agonist; procedure, shortened: as §2

Measured: Activity

CCCCCc1cc2c(CCCCCN)cccc2nc1N
active: [1] Dose-dependent effect | [2] Dose-dependent effect

CCCCCc1cc2ccccc2nc1N
active: [1] Dose-dependent effect | [2] Dose-dependent effect

CCCCCn1c(N)nc2c(C)cccc21
active: [3] | [4] | [5] | [6] | [1] Dose-dependent effect | [7] | [2] Dose-dependent effect | [8] | [9] | [10]
